Experiments:
Clostridioides difficile [1] = assay: Antimicrobial activity against Clostridioides difficile NR-13432 isolate 6 assessed as reduction in microbial growth after 48 hrs by broth microdilution method; assay type: functional
In short: (§1)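 Broth microdilution: a 0.5 McFarland suspension was diluted in brain heart infusion supplemented (BHIS) broth to ~5 × 10^5 CFU/mL. Agents were serially diluted and plates incubated anaerobically at 37°C for 48 h.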

Clostridioides difficile [2] = assay: Antimicrobial activity against Clostridioides difficile NR-13435 isolate 9 assessed as reduction in microbial growth after 48 hrs by broth microdilution method; assay type: functional; in short: as §1
Clostridioides difficile [3] = assay: Antimicrobial activity against Clostridioides difficile NR-32883 P2 assessed as reduction in microbial growth after 48 hrs by broth microdilution method; assay type: functional; in short: as §1
Clostridioides difficile [4] = assay: Antimicrobial activity against Clostridioides difficile ATCC 43255 assessed as reduction in microbial growth after 48 hrs by broth microdilution method; assay type: functional; in short: as §1
Enterococcus faecium = assay: Antimicrobial activity against vancomycin-resistant Enterococcus faecium ATCC 700221 assessed as reduction in microbial growth after 48 hrs by CLSI based broth microdilution method; assay type: functional
In short: (§2)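 CLSI broth microdilution: strains were grown aerobically overnight on tryptone soy agar at 37°C. A 0.5 McFarland suspension was diluted to ~5 × 10^5 CFU/mL in cation-adjusted Mueller-Hinton broth (E. coli) or tryptone soy broth (enterococci), and agents were serially diluted.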

Enterococcus faecalis = assay: Antimicrobial activity against vancomycin-resistant Enterococcus […] ATCC 51299 assessed as reduction in microbial growth after 48 hrs by CLSI based broth microdilution method; assay type: functional; in short: as §2
Clostridioides difficile [5] = assay: Potency index, ratio of vancomycin MIC to test compound MIC for antibacterial activity against Clostridioides difficile NR-13432 isolate 6; assay type: functional
Clostridioides difficile [6] = assay: Potency index, ratio of vancomycin MIC to test compound MIC for antibacterial activity against Clostridioides difficile NR-13435 isolate 9; assay type: functional
Clostridioides difficile [7] = assay: Potency index, ratio of vancomycin MIC to test compound MIC for antibacterial activity against Clostridioides difficile NR-32883 P2; assay type: functional
Clostridioides difficile [8] = assay: Potency index, ratio of vancomycin MIC to test compound MIC for antibacterial activity against Clostridioides difficile NR-32891 P13; assay type: functional
Clostridioides difficile [9] = assay: Potency index, ratio of vancomycin MIC to test compound MIC for antibacterial activity against Clostridioides difficile NR-32904 P30; assay type: functional
Clostridioides difficile [10] = assay: Potency index, ratio of vancomycin MIC to test compound MIC for antibacterial activity against Clostridioides difficile ATCC 43255; assay type: functional
Caco-2 = assay: Cytotoxicity against human Caco-2 cells assessed as reduction in cell viability at >64 ug/ml after 2 hrs by MTS assay; assay type: cell-based; conditions: caco-2, 2 h, dose >64 µg/ml
In short: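 Caco-2 cells were exposed to compound for 2 h, then to MTS reagent for 4 h, and absorbance was read at 490 nm. Testing was in triplicate, and viability was expressed as percent of DMSO-treated cells.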

[11] = Apparent permeability across apical to basolateral side in human Caco-2 cells; assay type: ADME, cell-based
In short: (§3)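 Bidirectional Caco-2 monolayer transport was run by a contract lab. Papp = (V_R·C_R,end/Δt)·1/[A·(C_D,mid − C_R,mid)]. Donor mid-point is the mean of the 0-min and end donor concentrations; receiver mid-point is half the end receiver concentration. Concentrations were taken as LC peak areas.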

[12] = Apparent permeability across basolateral to apical side in human Caco-2 cells; assay type: ADME, cell-based; in short: as §3
Lactobacillus gasseri = assay: Antibacterial activity against Lactobacillus gasseri HM-400 assessed as reduction in microbial growth after 48 hrs by broth microdilution method
In short: (§4)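 Gut commensal MICs by broth microdilution: a 0.5 McFarland suspension was diluted to ~5 × 10^5 CFU/mL in BHIS broth (Bacteroides) or MRS broth (Lactobacillus). Agents were serially diluted and incubated 48 h at 37°C. MIC was read by visual inspection of growth.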

Bacteroides fragilis = assay: Antibacterial activity against Bacteroides fragilis HM-709 assessed as reduction in microbial growth after 48 hrs by broth microdilution method; assay type: organism-based; in short: as §4
Clostridioides difficile [13] = assay: Antimicrobial activity against Clostridioides difficile ATCC 43255 assessed as drug resistance by measuring frequency of mutation at 15 times of MIC after 48 hrs; assay type: functional
Clostridioides difficile [14] = assay: Antibacterial activity against Clostridioides difficile ATCC 43255 infected in CDI mouse model assessed as survival rate at 50 mg/kg, po for 5 days relative to control; assay type: functional; conditions: ATCC 43255, po, 120 h, time 5 day
Clostridioides difficile [15] = assay: Antibacterial activity against Clostridioides difficile ATCC 43255 infected in CDI mouse model assessed as survival rate at 50 mg/kg, po for 5 days and measured on day 21 relative to control; assay type: functional; conditions: ATCC 43255, po, 504 h, time 21 day
[16] = Selectivity ratio of MIC for antibacterial activity against Bacteroides fragilis HM-711 to antibacterial activity against Clostridioides difficile NR-13432 isolate 6; assay type: ADME
[17] = Selectivity ratio of MIC for antibacterial activity against Bacteroides fragilis HM-711 to antibacterial activity against Clostridioides difficile NR-13435 isolate 9; assay type: ADME
[18] = Selectivity ratio of MIC for antibacterial activity against Bacteroides fragilis HM-711 to antibacterial activity against Clostridioides difficile NR-32883 P2; assay type: ADME
[19] = Selectivity ratio of MIC for antibacterial activity against Bacteroides fragilis HM-711 to antibacterial activity against Clostridioides difficile NR-32891 P13; assay type: ADME
[20] = Selectivity ratio of MIC for antibacterial activity against Bacteroides fragilis HM-711 to antibacterial activity against Clostridioides difficile NR-32895 P19; assay type: ADME
[21] = Selectivity ratio of MIC for antibacterial activity against Bacteroides fragilis HM-711 to antibacterial activity against Clostridioides difficile NR-32904 P30; assay type: ADME
[22] = Selectivity ratio of MIC for antibacterial activity against Bacteroides fragilis HM-711 to antibacterial activity against Clostridioides difficile ATCC 43255; assay type: ADME
[23] = Selectivity ratio of MIC for antibacterial activity against Bacteroides fragilis HM-709 to antibacterial activity against Clostridioides difficile NR-13432 isolate 6; assay type: ADME
[24] = Selectivity ratio of MIC for antibacterial activity against Bacteroides fragilis HM-709 to antibacterial activity against Clostridioides difficile NR-13435 isolate 9; assay type: ADME
[25] = Selectivity ratio of MIC for antibacterial activity against Bacteroides fragilis HM-709 to antibacterial activity against Clostridioides difficile NR-32904 P30; assay type: ADME
[26] = Selectivity ratio of MIC for antibacterial activity against Bacteroides fragilis HM-709 to antibacterial activity against Clostridioides difficile ATCC 43255; assay type: ADME
[27] = Selectivity ratio of MIC for antibacterial activity against Bacteroides dorei HM-719 to antibacterial activity against Clostridioides difficile NR-13432 isolate 6; assay type: ADME
[28] = Selectivity ratio of MIC for antibacterial activity against Bacteroides dorei HM-719 to antibacterial activity against Clostridioides difficile NR-13435 isolate 9; assay type: ADME
[29] = Selectivity ratio of MIC for antibacterial activity against Bacteroides dorei HM-719 to antibacterial activity against Clostridioides difficile NR-32895 P19; assay type: ADME
[30] = Selectivity ratio of MIC for antibacterial activity against Bacteroides dorei HM-719 to antibacterial activity against Clostridioides difficile ATCC 43255; assay type: ADME

Structure (SMILES): O=C(Nc1nnc(-c2cc(Cl)cc(Cl)c2)o1)c1ccc(SC(F)(F)F)cc1
- MIC (Clostridioides difficile [1]): 0.07 µM
- MIC (Clostridioides difficile [2]): 0.007 µM
- MIC (Clostridioides difficile [3]): 0.02 µM
- MIC (Clostridioides difficile [4]): 0.04 µM
- MIC (Enterococcus faecium): 0.29 µM
- MIC (Enterococcus faecalis): 0.14 µM
- Ratio (Clostridioides difficile [5]): 2.5
- Ratio (Clostridioides difficile [6]): 2.5
- Ratio (Clostridioides difficile [7]): 2.5
- Ratio (Clostridioides difficile [8]): 2.5
- Ratio (Clostridioides difficile [9]): 2.5
- Ratio (Clostridioides difficile [10]): 2.5
- Activity (Caco-2): Non-Toxic
- Papp [11]: 0.2 10^-6 cm/s
- Papp [12]: 0.1 10^-6 cm/s
- MIC (Lactobacillus gasseri): 36.8 µM
- MIC (Bacteroides fragilis): 2.3 µM
- Activity (Clostridioides difficile [13]): <1.1 10^-9No_unit
- survival at 50 mg/kg (Clostridioides difficile [14]): 66.7%
- survival at 50 mg/kg (Clostridioides difficile [15]): 100%
- Selectivity ratio [16]: 100
- Selectivity ratio [17]: 100
- Selectivity ratio [18]: 100
- Selectivity ratio [19]: 100
- Selectivity ratio [20]: 100
- Selectivity ratio [21]: 100
- Selectivity ratio [22]: 100
- Selectivity ratio [23]: 100
- Selectivity ratio [24]: 100
- Selectivity ratio [25]: 100
- Selectivity ratio [26]: 100
- Selectivity ratio [27]: 100
- Selectivity ratio [28]: 100
- Selectivity ratio [29]: 100
- Selectivity ratio [30]: 100
